The values that follow come from ChEMBL document CHEMBL1156948, “Statistical molecular design of a focused salicylidene acylhydrazide library and multivariate QSAR of inhibition of type III secretion in the Gram-negative bacterium Yersinia” (Bioorg Med Chem, 2010).

Series [1] relates to Escherichia coli. Briefly: Antibacterial activity against Escherichia coli DH5[alpha] at 100 uM after 23 hrs by broth dilution assay. The class given is functional, organism-based. The method, boiled down:
(§1)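 Overnight LB culture of E. coli DH5α grown at 37 °C, diluted to OD600 0.1 in LB with 2.5 mM CaCl2; compound added from DMSO stock to final 50 or 100 µM. Incubated at 37 °C with absorbance at 595 nm followed over 23 h.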

Series [2] has as its system Escherichia coli. Put plainly: Antibacterial activity against Escherichia coli DH5[alpha] at 50 uM after 23 hrs by broth dilution assay. The class given is functional, organism-based. The method, boiled down: as §1
In general terms: In broth dilution the organism is exposed to a series of concentrations in liquid medium.

The test system of series [3] is Yersinia pseudotuberculosis YPIII. Put plainly: Inhibition of T3S in Yersinia pseudotuberculosis YPIII expressing yopE-luxAB at 25 uM after 3 hrs by luciferase reporter gene assay. In outline:
(§2)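 Strain YPIII pIB102 (yopE-luxAB) grown overnight at room temperature in BHI with 5 mM EGTA and 20 mM MgCl2 (calcium depletion), adjusted to OD600 0.088–0.095. Compound added from DMSO at 1.56–200 µM final (eight concentrations). Shaken 1 h at room temperature, then 2 h at 37 °C. Decanal added and light emission read immediately. Triplicates, repeated at least three times.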
(A reporter such as luciferase makes a cellular process visible.)

Series [4] concerns Yersinia pseudotuberculosis. Put plainly: Antibacterial activity against Yersinia pseudotuberculosis expressing pIB102 at 50 uM after 23 hrs by broth dilution assay. Format: functional, organism-based. In outline:
(§3)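 Wild-type pIB102 grown overnight in LB at room temperature, diluted to OD600 = 0.1 in LB with 2.5 mM CaCl2. Compound added from DMSO stock to final 50 and 100 µM. Incubated at 37 °C with absorbance at 595 nm read over 23 h.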

The test system of series [5] is Yersinia pseudotuberculosis YPIII. Briefly: Inhibition of T3S in Yersinia pseudotuberculosis YPIII expressing yopE-luxAB at 12.5 uM after 3 hrs by luciferase reporter gene assay. The method, boiled down:
as §2

The test system is the same in series [6]. Briefly: Inhibition of T3S in Yersinia pseudotuberculosis YPIII expressing yopE-luxAB at 100 uM after 3 hrs by luciferase reporter gene assay. In outline:
as §2

The test system is the same in series [7]. Briefly: Inhibition of T3S in Yersinia pseudotuberculosis YPIII expressing yopE-luxAB at 200 uM after 3 hrs by luciferase reporter gene assay. The method, boiled down: as §2
The target in series [8] is Tyrosine-protein phosphatase YopH (Yersinia pseudotuberculosis serotype I (strain IP32953)) (UniProt P08538). Briefly: Inhibition of YopH in Yersinia pseudotuberculosis YPIII expressing yopE-luxAB treated 3 hrs before substrate addition measured after 15 mins by microplate reader. In outline: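 Same calcium-depleted YPIII pIB102 cultures and compound exposure (1 h room temperature, then 2 h 37 °C). An aliquot of the bacterial suspension was mixed with 25 mM p-nitrophenyl phosphate, 40 mM MES pH 5.0, 1.6 mM DTT. Incubated 15 min at 37 °C, quenched with 1 M NaOH, absorbance read at 405 nm. Triplicates, repeated at least three times.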
Sequence of Tyrosine-protein phosphatase YopH (Yersinia pseudotuberculosis serotype I (strain IP32953)) (P08538 whole entry): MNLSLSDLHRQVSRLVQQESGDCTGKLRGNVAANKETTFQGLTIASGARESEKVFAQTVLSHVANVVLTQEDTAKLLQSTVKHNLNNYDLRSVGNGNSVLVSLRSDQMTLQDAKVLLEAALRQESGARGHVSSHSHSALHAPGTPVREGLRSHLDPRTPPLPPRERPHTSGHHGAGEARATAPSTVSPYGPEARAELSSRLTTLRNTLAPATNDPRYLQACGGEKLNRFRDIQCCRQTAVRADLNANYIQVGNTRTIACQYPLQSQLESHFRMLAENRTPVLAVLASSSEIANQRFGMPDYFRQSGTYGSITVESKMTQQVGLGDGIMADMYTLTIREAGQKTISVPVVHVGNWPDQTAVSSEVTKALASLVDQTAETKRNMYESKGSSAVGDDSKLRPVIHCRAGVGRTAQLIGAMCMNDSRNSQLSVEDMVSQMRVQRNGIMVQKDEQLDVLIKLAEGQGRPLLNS

In series [9] the test system is Yersinia pseudotuberculosis YPIII. Put plainly: Inhibition of T3S in Yersinia pseudotuberculosis YPIII expressing yopE-luxAB at 1.56 uM after 3 hrs by luciferase reporter gene assay. In outline:
as §2

Series [10] has the same test system. Put plainly: Inhibition of T3S in Yersinia pseudotuberculosis YPIII expressing yopE-luxAB at 3.13 uM after 3 hrs by luciferase reporter gene assay. In outline: as §2
For series [11] the test system is unchanged. Briefly: Inhibition of T3S in Yersinia pseudotuberculosis YPIII expressing yopE-luxAB at 50 uM after 3 hrs by luciferase reporter gene assay. In outline: as §2
Series [12] relates to Yersinia pseudotuberculosis. Put plainly: Antibacterial activity against Yersinia pseudotuberculosis expressing pIB102 at 100 uM after 23 hrs by broth dilution assay. Format: functional, organism-based. The method, boiled down: as §3
In series [13] the test system is Yersinia pseudotuberculosis YPIII. Briefly: Inhibition of T3S in Yersinia pseudotuberculosis YPIII expressing yopE-luxAB at 6.25 uM after 3 hrs by luciferase reporter gene assay. In outline:
as §2

For series [14], the system named is Yersinia pseudotuberculosis. Put plainly: Antibacterial activity against Yersinia pseudotuberculosis expressing pIB102 infected in mouse J774 cells assessed as inhibition of bacteria-induced cell death at 50 uM after 14 hrs using calcein AM staining by fluorescence microscopy. Format: functional, organism-based. The method, boiled down:
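J774A macrophages (4 × 10^4 cells/well) grown 24 h in DMEM/10% FCS/gentamicin. Wild-type pIB102 grown in LB plus kanamycin overnight at room temperature, diluted 1/10 in DMEM, shaken 1 h at room temperature then 2 h at 37 °C. Added at OD600 = 0.002 with compound (25, 50, 100 µM final; DMSO <0.5%). Incubated 14 h, 37 °C, 5% CO2. CalceinAM 40 min, fluorescence 485/535 nm; uninfected cells = 100% viability.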

The subject of another series is J774. Briefly: Cytotoxicity against mouse J774 cells at 25 to 100 uM after 14 hrs using calcein AM staining by fluorescence microscopy. The class given is cell-based. To be noted: j774, 14 h. The method, boiled down:
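J774A macrophages (4×10⁴/well, DMEM with 10% FCS, gentamicin 3 µg/mL, 24 h at 37 °C, 5% CO2) washed with PBS, then given fresh DMEM with compound plus bacteria (OD600 0.002), final 25, 50, 100 µM, DMSO below 0.5%. ETEC grown overnight in LB at 37 °C, diluted and grown 3 h. 14 h at 37 °C, 5% CO2; CalceinAM 40 min, fluorescence 485/535 nm, confirmed by microscopy; uninfected cells = 100% viability; gentamicin 5 µg/mL rescue control.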

The test system of another series is Chlamydia trachomatis. Put plainly: Antibacterial activity against Chlamydia trachomatis infected in human HeLa 229 cells after 35 hrs by fluorescence microscopy. The class given is functional. In outline:
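HeLa 229 monolayers infected with C. trachomatis serovar L2, MOI 0.3; compounds diluted in RPMI 1640 with 10% FCS, 2 mM L-glutamine, 8 µg/mL gentamicin (DMSO final 1%) added 1 h post-infection at 50, 25, 12.5, 6.25, 3.13 µM. 35 h at 37 °C, 5% CO2; methanol fixation, immunostaining, fluorescence microscopy at 200×. MIC = lowest concentration with no intracellular inclusions; duplicates, ≥3 occasions.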

Series [15] can be described thus: Cytotoxicity against human HeLa 229 cells assessed as cell viability at 50 uM after 28 hrs using resazurin staining by fluorescence microscopy. Format: cell-based. Particulars: read-out: Activity. The method, boiled down:
(§4)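 HeLa 229 viability measured at 50 and 25 µM using resazurin added 4 h before read-out; cell-free wells with medium plus compound exclude chemical reduction of resazurin. Scored relative to DMSO control, plus microscopic scoring; non-toxic defined as at least 70% viability versus control. Triplicates, repeated at least three times.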
On the technique in general: The colour change of resazurin is a common sign of viable cells or microbes.

Series [16] is described as follows: Cytotoxicity against human HeLa 229 cells assessed as cell viability at 25 uM after 28 hrs using resazurin staining by fluorescence microscopy. Format: cell-based. Particulars: read-out: Activity. The method, boiled down:
as §4

Molecules are shown by their SMILES. Values after ≈ are worked out from the molar mass of the structure shown. Active and inactive are the calls of the source.

A word on the inhibition: it is the drop in the measured response relative to a control, in per cent. Turning to `COc1cc(C(=O)N/N=C/c2ccc(O)c(O)c2O)cc(OC)c1OC`, the outcome (in the series on Escherichia coli [1]; in the series with Escherichia coli [2]; in series [4]; in series [12]) was inactive. For the same compound, the inhibition in [3] was 31%; in series [5], 19%; in [6], 58%; in [7] it was 62%; in series [9] it was -10%; in series [10], 11%. Besides, the inhibition was found to be 50% in [11] and 14% in [13]. Moreover, the inhibition result in series [8] is “inactive”.

`O=C(N/N=C/c1cc(Br)ccc1O)c1ccncc1`: the result (with Escherichia coli [1]; in the series with Escherichia coli [2]; in series [4]; in [12]) was inactive. The inhibition in series [3] is 43%; in series [5] it was 24%; in [6] it was 95%; in series [7], 98%; in series [9] it was -8%; in [10] it was 14%. Further, the inhibition in series [11] came out at 87%; in [13], 13%. Further, the inhibition result in series [14] was “Active”. Also, the Activity result in the series with J774 is “Non-toxic”.

For orientation: MIC means the lowest concentration found to suppress growth. With `Cc1ccc(C(=O)N/N=C/c2cc(C(C)(C)C)ccc2O)cc1`, the outcome (in the series on Escherichia coli [1]; in the series with Escherichia coli [2]; in series [4]; in series [12]) was inactive. In addition, the minimum inhibitory concentration (MIC) in the series with Chlamydia trachomatis is 50 µM (≈ 15.5 µg/mL). The inhibition in [3] is 20%; in series [5], 18%; in series [6], 24%; in [7] it was 25%; in series [9] it was 13%; in [10], 6%. For the same compound, the inhibition was 17% in series [11] and 14% in series [13]. Also, the viability at 28 h, 50 µM in [15] was 79%. The viability at 28 h, 25 µM in series [16] was found to be 80%.

Consider `CCN(CC)c1ccc(/C=N/NC(=O)c2ccc(OC)c(OC)c2)c(O)c1`, for which the outcome (with Escherichia coli [1]; in the series on Escherichia coli [2]; in series [4]; in [12]) was inactive. The inhibition in series [3] turned out to be 44%; in [5], 29%; in series [6] it was 66%; in series [7], 56%; in series [10] it was 14%; in [11], 66%. For the same compound, in [13], the inhibition turned out to be 14%. Moreover, the inhibition entry in series [8] was “inactive”.

Take `NC(=O)C(=O)N/N=C/c1c(O)cc(O)cc1O`: the result (in the series on Escherichia coli [1]; with Escherichia coli [2]; in series [4]; in series [12]) was inactive. In addition, the inhibition was 26% in [3]; 17% in series [5]; 63% in series [6]; 64% in series [7]; -1% in [9]; 5% in series [10]. In addition, the results for the inhibition in [11] and in series [13] were 51% and 17%, respectively. Further, the inhibition entry in [8] is “inactive”.

As to `O=C(N/N=C/c1ccc(Cl)cc1O)c1ccncc1`, the outcome (with Escherichia coli [1]; in the series with Escherichia coli [2]; in series [4]; in series [12]) was inactive. The MIC entry with Chlamydia trachomatis is “inactive”. Besides, the inhibition in series [3] was 27%; in series [5], 4%; in series [6], 96%; in series [7] it was 95%; in series [9], 5%; in [10], -1%. Moreover, the inhibition in series [11] is 84%; in [13], 3%. In series [15], the viability at 28 h, 50 µM is 67%. For the same compound, the viability at 28 h, 25 µM in series [16] is 72%.

Take `O=C(N/N=C/c1cccc(F)c1O)c1ccc([N+](=O)[O-])cc1`: the result (in the series on Escherichia coli [1]; with Escherichia coli [2]; in [4]; in [12]) was inactive. Besides, the MIC in the series with Chlamydia trachomatis came out at 50 µM (≈ 15.2 µg/mL). Further, the inhibition in [3] amounted to 19%; in series [5], 4%; in series [6], 20%; in series [7] it was 59%; in series [9], 1%; in [10] it was 7%. Also, the inhibition in [11] is 28%; in series [13], 2%. Besides, the viability at 28 h, 50 µM in [15] is 72%. Further, the viability at 28 h, 25 µM in series [16] stood at 75%.

Regarding `O=C(N/N=C/c1cc(Br)ccc1O)c1ccccc1Cl`, the result (in the series on Escherichia coli [1]; in the series on Escherichia coli [2]; in series [4]; in series [12]) was inactive. In the series on Chlamydia trachomatis, the MIC amounted to 50 µM (≈ 17.7 µg/mL). Further, the inhibition is 11% in series [3]; 13% in series [5]; 58% in series [6]; 61% in [7]; 10% in series [9]; 10% in [10]. Further, the inhibition in [11] came to 38%; in series [13], 10%. In addition, in series [15], the viability at 28 h, 50 µM stood at 60%. In [16], the viability at 28 h, 25 µM came to 77%.

With `COc1ccc(Br)c(/C=N/NC(=O)c2ccncc2)c1O`, the result (with Escherichia coli [1]; in the series on Escherichia coli [2]; in series [4]; in series [12]) was inactive. Further, the inhibition in series [3] is 27%; in series [5], 18%; in series [6] it was 77%; in [7], 35%; in series [10], 9%; in series [11] it was 54%. In series [13], the inhibition stood at 18%. Further, the inhibition entry in series [8] was “inactive”.
